Laboratory results published in ChEMBL document CHEMBL1240500, “Peptidyl alpha-ketoamides with nucleobases, methylpiperazine, and dimethylaminoalkyl substituents as calpain inhibitors” (J Med Chem, 2010).

Legend:
[1] = molecular target: T1, Calpain-1 catalytic subunit (Sus scrofa, UniProt P35750); assay: Inhibition of porcine erythrocyte calpain 1
T1 sequence (P35750 whole entry): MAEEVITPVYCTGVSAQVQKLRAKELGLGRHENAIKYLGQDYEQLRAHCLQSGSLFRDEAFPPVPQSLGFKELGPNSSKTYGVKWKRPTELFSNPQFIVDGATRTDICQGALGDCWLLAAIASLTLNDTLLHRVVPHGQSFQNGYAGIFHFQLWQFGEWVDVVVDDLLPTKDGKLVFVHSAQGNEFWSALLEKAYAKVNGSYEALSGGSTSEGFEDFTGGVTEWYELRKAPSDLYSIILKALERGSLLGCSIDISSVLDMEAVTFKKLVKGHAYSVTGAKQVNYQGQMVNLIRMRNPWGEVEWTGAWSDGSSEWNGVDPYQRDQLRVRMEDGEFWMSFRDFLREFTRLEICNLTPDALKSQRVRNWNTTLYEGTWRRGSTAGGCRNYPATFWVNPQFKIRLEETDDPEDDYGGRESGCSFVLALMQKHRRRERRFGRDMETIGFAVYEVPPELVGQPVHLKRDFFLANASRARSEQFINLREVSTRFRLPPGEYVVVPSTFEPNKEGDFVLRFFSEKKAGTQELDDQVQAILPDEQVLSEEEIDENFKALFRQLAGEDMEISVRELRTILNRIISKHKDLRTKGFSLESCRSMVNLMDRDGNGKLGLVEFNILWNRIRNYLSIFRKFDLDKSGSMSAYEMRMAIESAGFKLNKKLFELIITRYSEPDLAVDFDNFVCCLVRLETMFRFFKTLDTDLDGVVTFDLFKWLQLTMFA

[2] = molecular target: T2, Calpain-2 catalytic subunit (Sus scrofa, UniProt P43367); assay: Inhibition of porcine kidney calpain 2
T2 sequence (P43367 whole entry): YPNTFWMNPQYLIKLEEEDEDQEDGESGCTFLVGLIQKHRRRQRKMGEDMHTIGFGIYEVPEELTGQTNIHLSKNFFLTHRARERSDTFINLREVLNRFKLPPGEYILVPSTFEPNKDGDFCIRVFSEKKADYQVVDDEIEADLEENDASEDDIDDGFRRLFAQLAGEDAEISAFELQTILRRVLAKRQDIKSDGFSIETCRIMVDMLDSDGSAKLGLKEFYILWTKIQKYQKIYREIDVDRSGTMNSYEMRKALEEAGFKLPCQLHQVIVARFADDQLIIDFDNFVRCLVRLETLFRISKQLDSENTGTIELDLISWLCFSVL

Cathepsin B = Cathepsin B (Homo sapiens, UniProt P07858); assay: Inhibition of human liver cathepsin B
How it was run: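 Human liver cathepsin B was DTT-activated (final 0.4 µM) in 0.1 M NaHPO4 pH 6.0 with 1.25 mM EDTA, 0.01% Brij and <5% DMSO. Cbz-Arg-Arg-AMC was used at 0.5, 0.2 and 0.1 µM, with ≥5 inhibitor concentrations. AMC fluorescence was read at ex 360/em 465 nm. Ki was taken from Dixon plots of 1/v versus [I].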

[3] = molecular target: T3, Calpain-1 catalytic subunit (Sus scrofa) (UniProt P35750); assay: Ratio of compound Ki to AK295 Ki for porcine erythrocyte calpain 1
T3 sequence (whole entry): T1 sequence (P35750 whole entry)

[4] = Drug level in C57BL/6 mouse brain at 24 mg/kg, sc after 8 hrs by HPLC analysis; format: ADME, organism-based; parameters: dose 24 mg/kg, route subcutaneous; details: read-out: Drug uptake
How it was run: (§1)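 7-week-old female C57BL/6 mice (N = 3 per time point) got 24 mg/kg subcutaneously, were perfused with buffered saline at 37 °C, and were killed at 1, 2, 4 or 8 h. Brain was homogenized 5% w/v in water with internal standard spiked in. LC-MS/MS used ESI+ MRM and a Symmetry Shield C18 column. Quantitation was by peak-area ratio against plasma calibration standards.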

[5] = Drug level in C57BL/6 mouse brain at 24 mg/kg, sc after 2 hrs by HPLC analysis; format: ADME, organism-based; parameters: dose 24 mg/kg, route subcutaneous; details: read-out: Drug uptake; how it was run: as §1
[6] = Drug level in C57BL/6 mouse heart at 24 mg/kg, sc after 1 hr by HPLC analysis; format: ADME, organism-based; parameters: dose 24 mg/kg, route subcutaneous; details: read-out: Drug uptake
How it was run: (§2)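 7-week-old female C57BL/6 mice got 24 mg/kg subcutaneously (N = 2) or intravenously (N = 3). They were perfused with buffered saline at 37 °C and killed at 1 h. Tissues were homogenized 5% w/v in water with internal standard. LC-MS/MS used ESI+ MRM and a Zorbax Extend C18 column. Concentration came from the analyte/internal-standard area ratio against calibration standards made in undosed control tissue (0.10–1.00 µM). Errors came from repeat injections.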

[7] = Drug level in C57BL/6 mouse kidney at 24 mg/kg, sc after 1 hr by HPLC analysis; format: ADME, organism-based; parameters: dose 24 mg/kg, route subcutaneous; details: read-out: Drug uptake; how it was run: as §2
[8] = Drug level in C57BL/6 mouse liver at 24 mg/kg, sc after 1 hr by HPLC analysis; format: ADME, organism-based; parameters: dose 24 mg/kg, route subcutaneous; details: read-out: Drug uptake; how it was run: as §2
[9] = Drug level in C57BL/6 mouse serum at 24 mg/kg, sc after 1 hr by HPLC analysis; format: ADME, organism-based; parameters: dose 24 mg/kg, route subcutaneous; details: read-out: Drug uptake; how it was run: as §2
[10] = Drug level in C57BL/6 mouse spleen at 24 mg/kg, sc after 1 hr by HPLC analysis; format: ADME, organism-based; parameters: dose 24 mg/kg, route subcutaneous; details: read-out: Drug uptake; how it was run: as §2
[11] = Drug level in C57BL/6 mouse heart at 24 mg/kg, iv after 1 hr by HPLC analysis; format: ADME, organism-based; parameters: dose 24 mg/kg, route intravenous; details: read-out: Drug uptake; how it was run: as §2
[12] = Drug level in C57BL/6 mouse kidney at 24 mg/kg, iv after 1 hr by HPLC analysis; format: ADME, organism-based; parameters: dose 24 mg/kg, route intravenous; details: read-out: Drug uptake; how it was run: as §2
[13] = Drug level in C57BL/6 mouse liver at 24 mg/kg, iv after 1 hr by HPLC analysis; format: ADME, organism-based; parameters: dose 24 mg/kg, route intravenous; details: read-out: Drug uptake; how it was run: as §2
[14] = Drug level in C57BL/6 mouse peripheral nerve at 24 mg/kg, iv after 1 hr by HPLC analysis; format: ADME, organism-based; parameters: dose 24 mg/kg, route intravenous; details: read-out: Drug uptake; how it was run: as §2
[15] = Drug level in C57BL/6 mouse spleen at 24 mg/kg, iv after 1 hr by HPLC analysis; format: ADME, organism-based; parameters: dose 24 mg/kg, route intravenous; details: read-out: Drug uptake; how it was run: as §2

SMILES	Ki [1]	Ki [2]	Ki (Cathepsin B)	Ratio [3]	other results
CC(C)C[C@H](NC(=O)OCc1ccccc1)C(=O)NC(Cc1ccccc1)C(=O)C(=O)NCCN(C)C (some centres undefined)	711 nM	3520 nM	475000 nM		
CCC(NC(=O)[C@H](CC(C)C)NC(=O)OCc1ccccc1)C(=O)C(=O)NCCCn1cnc2c(N)nc(OC)nc21 (some centres undefined)	23 nM	77 nM	880 nM	3	
CC(C)C[C@H](NC(=O)OCc1ccccc1)C(=O)NC(Cc1ccccc1)C(=O)C(=O)NCCCN1CCN(C)CC1 (some centres undefined)	1370 nM	6360 nM	111000 nM		
CCC(NC(=O)[C@H](CC(C)C)NC(=O)OCc1ccccc1)C(=O)C(=O)NCCCN1CCOCC1 (some centres undefined)	150 nM	41 nM	6900 nM		concentration at 1 h [6]: 541 ng/g; concentration at 1 h [7]: 936 ng/g; concentration at 1 h [8]: 1550 ng/g; concentration at 1 h [9]: 895 ng/g; concentration at 1 h [10]: 1380 ng/g; concentration at 1 h [11]: 561 ng/g; concentration at 1 h [12]: 1820 ng/g; concentration at 1 h [13]: 943 ng/g; concentration at 1 h [14]: 333 ng/g; concentration at 1 h [15]: 1320 ng/g
COc1nc(N)c2ncn(CCCNC(=O)C(=O)C(Cc3ccccc3)NC(=O)[C@H](CC(C)C)NC(=O)OCc3ccccc3)c2n1 (some centres undefined)	41 nM	209 nM	2340 nM	3	

Further lines, with some results ahead:

Ki [1]	Ki [2]	Ki (Cathepsin B)	SMILES	Ratio [3]	other results
165 nM	1140 nM	750 nM	CCC(NC(=O)[C@H](CC(C)C)NC(=O)OCc1ccccc1)C(=O)C(=O)NCCCn1ccc(N)nc1=O (some centres undefined)		
53 nM	70 nM	800 nM	CCC(NC(=O)[C@H](CC(C)C)NC(=O)OCc1ccccc1)C(=O)C(=O)NCCCn1cnc2c(N)ncnc21 (some centres undefined)	3	concentration at 8 h [4]: 1170 ng/g
640 nM	286 nM	1420 nM	CCC(NC(=O)[C@H](CC(C)C)NC(=O)OCc1ccccc1)C(=O)C(=O)NCCCN1CCN(C)CC1 (some centres undefined)		concentration at 2 h [5]: 1140 ng/g
480 nM	438 nM	440 nM	CC(C)C[C@H](NC(=O)OCc1ccccc1)C(=O)NC(Cc1ccccc1)C(=O)C(=O)NCCCn1ccc(N)nc1=O (some centres undefined)		
226 nM	844 nM	75500 nM	CC(C)C[C@H](NC(=O)OCc1ccccc1)C(=O)NC(Cc1ccccc1)C(=O)C(=O)NCCCN(C)C (some centres undefined)		
55 nM	68 nM	1750 nM	CC(C)C[C@H](NC(=O)OCc1ccccc1)C(=O)NC(Cc1ccccc1)C(=O)C(=O)NCCCn1cnc2c(N)ncnc21 (some centres undefined)	3	
